# Measurements reported in the RNAGym collection of RNA variant scans (doi:10.1002/anie.201605470).
# B1: Osa-1-4 twister ribozyme (parent)
# chain: CCGCCUAACACUGCCAAUGCCGGUCCCAAGCCCGGAUAAAAGUGGAGGGGGCGG
# Variants of: B1
# Assay: self-cleavage, relative activity (ratio to wild type); higher = more cleavage; co-transcriptional
# Summary of the method: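 Values are relative activity: the fraction cleaved, normalised to wild type. A doped DNA template for a 54-nucleotide twister ribozyme from Oryza sativa had 97 % wild-type base and 1 % of each other base at the 48 positions downstream of the cleavage site. The RNA was transcribed in vitro for 2 h at 37 °C so that it could cleave itself co-transcriptionally, then sequenced deeply, with cleavage status scored from the presence or absence of upstream sequence in reads.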
row,Variant,self-cleavage
1,CCGCCUAACACUGCCAAUGCCGGUCCGAAGCCCGGAUAAAAGUCGAGGGGGCGG [C27G G44C],0.08
2,CCGCCUAACACUGCCAAUGCCGGUCCGAACCCCGGAUAAAAGUGGAGGGGGCGG [C27G G30C],0.02
3,CCGCCUAACACUGCCAAUGCCGGUCCGAAACCCGGAUAAAAGUGGAGGGGGCGG [C27G G30A],0.02
4,CCGCCUAACACUGCCAAUGCCGGUCCGAAUCCCGGAUAAAAGUGGAGGGGGCGG [C27G G30U],0.02
5,CCGCCUAACACUGCCAAUGCCGGUCCAAAGCCCGGACAAAAGUGGAGGGGGCGG [C27A U37C],0.32
6,CCGCCUAACACUGCCAAUGCCGGUCCAAAGCCCGGAAAAAAGUGGAGGGGGCGG [C27A U37A],0.26
7,CCGCCUAACACUGCCAAUGCCGGUCCAAAGCCCGGAGAAAAGUGGAGGGGGCGG [C27A U37G],0.42
8,CCGCCUAACACUGCCAAUGCCGGUCCGAAGCCCGGAUAAAAGUGGAGAGGGCGG [C27G G48A],0.04
9,CCGCCUAACACUGCCAAUGCCGGUCCGAAGCCCGGAUAAAAGUGGAGUGGGCGG [C27G G48U],0.02
10,CCGCCUAACACUGCCAAUGCCGGUCCGAAGCCCGGAUAAAAGUGGAGCGGGCGG [C27G G48C],0.03
11,CCGCCUAACACUGCCAAUGCCGGUCCAAAGCCCGGAUAAAAGUGGAGGGGUCGG [C27A G51U],0.05
12,CCGCCUAACACUGCCAAUGCCGGUCCAAAGCCCGGAUAAAAGUGGAGGGGCCGG [C27A G51C],0.05
13,CCGCCUAACACUGCCAAUGCCGGUCCAAAGCCCGGAUAAAAGUGGAGGGGACGG [C27A G51A],0.1
14,CCGCCUAACACUGCCAAUCCCGGUCCGAAGCCCGGAUAAAAGUGGAGGGGGCGG [C27G G19C],0.03
15,CCGCCUAACACUGCCAAUUCCGGUCCGAAGCCCGGAUAAAAGUGGAGGGGGCGG [C27G G19U],0.04
16,CCGCCUAACACUGCCAAUACCGGUCCGAAGCCCGGAUAAAAGUGGAGGGGGCGG [C27G G19A],0.06
17,CCGCCUAACACUGCCAAUGCCGGUCCGAAGGCCGGAUAAAAGUGGAGGGGGCGG [C27G C31G],0.06
18,CCGCCUAACACUGCCAAUGCCGGUCCGAAGUCCGGAUAAAAGUGGAGGGGGCGG [C27G C31U],0.06
19,CCGCCUAACACUGCCAAUGCCGGUCCGAAGACCGGAUAAAAGUGGAGGGGGCGG [C27G C31A],0.01
20,CCGCCUAACACUGCCAAUGCCGGUCCAAAGCCCGGAUAAAAGUGGAGCGGGCGG [C27A G48C],0.05
21,CCGCCUAACACUGCCAAUGCCGGUCCAAAGCCCGGAUAAAAGUGGAGAGGGCGG [C27A G48A],0.04
22,CCGCCUAACACUGCCAAUGCCGGUCCAAAGCCCGGAUAAAAGUGGAGUGGGCGG [C27A G48U],0.04
23,CCGCCUAACACUGCCAAUGCCGGUCCGAAGCCAGGAUAAAAGUGGAGGGGGCGG [C27G C33A],0.03
24,CCGCCUAACACUGCCAAUGCCGGUCCGAAGCCUGGAUAAAAGUGGAGGGGGCGG [C27G C33U],0.05
25,CCGCCUAACACUGCCAAUGCCGGUCCGAAGCCGGGAUAAAAGUGGAGGGGGCGG [C27G C33G],0.05

row,Variant,self-cleavage
1,CCGCCUAACACUGCCAAUGCCGGUCCGAAGCCCGGAUAAAAGUGGAGGGGGCGG [C27G],0.13
2,CCGCCUAACACUGCCAAUGCCGGUCCAAAGCCCGGAUAAAAGUGGAGGGGGCGC [C27A G54C],0.11
3,CCGCCUAACACUGCCAAUGCCGGUCCAAAGCCCGGAUAAAAGUGGAGGGGGCGA [C27A G54A],0.12
4,CCGCCUAACACUGCCAAUGCCGGUCCAAAGCCCGGAUAAAAGUGGAGGGGGCGU [C27A G54U],0.35
5,CCGCCUAACACUGCCAAUGCCGGUCCGAAGCCCGGAUAAAAGUGCAGGGGGCGG [C27G G45C],0.03
6,CCGCCUAACACUGCCAAUGCCGGUCCGAAGCCCGGAUAAAAGUGUAGGGGGCGG [C27G G45U],0.02
7,CCGCCUAACACUGCCAAUGCCGGUCCGAAGCCCGGAUAAAAGUGAAGGGGGCGG [C27G G45A],0.02
8,CCGCCUAAGACUGCCAAUGCCGGUCCGAAGCCCGGAUAAAAGUGGAGGGGGCGG [C27G C9G],0.07
9,CCGCCUAAUACUGCCAAUGCCGGUCCGAAGCCCGGAUAAAAGUGGAGGGGGCGG [C27G C9U],0.05
10,CCGCCUAAAACUGCCAAUGCCGGUCCGAAGCCCGGAUAAAAGUGGAGGGGGCGG [C27G C9A],0.03
11,CCGCCUAACACUGCCAAUGCCGGUCCAAAGCCCGGAUAAAAGUCGAGGGGGCGG [C27A G44C],0.14
12,CCGCCUAACACUGCCAAUGCCGGUCCAAAGCCCGGAUAAAAGUUGAGGGGGCGG [C27A G44U],0.14
13,CCGCCUAACACUGCCAAUGCCGGUCCAAAGCCCGGAUAAAAGGGGAGGGGGCGG [C27A U43G],0.15
14,CCGCCUAACACUGCCAAUGCCGGUCCAAAGCCCGGAUAAAAGCGGAGGGGGCGG [C27A U43C],0.1
15,CCGCCUAACACUGCCAAUGCCGGUCCAAAGCCCGGAUAAAAGAGGAGGGGGCGG [C27A U43A],0.1
16,CCGCCUAACACUCCCAAUGCCGGUCCGAAGCCCGGAUAAAAGUGGAGGGGGCGG [C27G G13C],0.01
17,CCGCCUAACACUACCAAUGCCGGUCCGAAGCCCGGAUAAAAGUGGAGGGGGCGG [C27G G13A],0.03
18,CCGCCUAACACUUCCAAUGCCGGUCCGAAGCCCGGAUAAAAGUGGAGGGGGCGG [C27G G13U],0.01
19,CCGCCUAACACUGCCAACGCCGGUCCAAAGCCCGGAUAAAAGUGGAGGGGGCGG [C27A U18C],0.26
20,CCGCCUAACACUGCCAAAGCCGGUCCAAAGCCCGGAUAAAAGUGGAGGGGGCGG [C27A U18A],0.27
21,CCGCCUAACACUGCCAAGGCCGGUCCAAAGCCCGGAUAAAAGUGGAGGGGGCGG [C27A U18G],0.34
22,CCGCCUAACACAGCCAAUGCCGGUCCAAAGCCCGGAUAAAAGUGGAGGGGGCGG [C27A U12A],0.07
23,CCGCCUAACACGGCCAAUGCCGGUCCAAAGCCCGGAUAAAAGUGGAGGGGGCGG [C27A U12G],0.11
24,CCGCCUAACACCGCCAAUGCCGGUCCAAAGCCCGGAUAAAAGUGGAGGGGGCGG [C27A U12C],0.06
